Laboratory results as given in ChEMBL document CHEMBL5058577, “EUbOPEN Chemogenomics Library 2 (Multiplex)” (2022).

System: U2OS
Experiment: Multiplex assay against U2OS
Assay type: toxicity, cell-based
Details: human
In short: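 Compound was added to live cells that had been stained at seeding with Hoechst33342, BioTracker Green Microtubule Cytoskeleton Dye, MitoTracker Red and Annexin V Alexa Fluor 680, and imaging followed on a CQ1 microscope at 37°C and 5% CO2. CellPathfinder machine-learning gating divided cells into Hoechst high-intensity objects or normal cells, normal cells into healthy, pyknosed or fragmented nuclei, and pyknosed cells into mitotic or apoptotic. Tubulin, mitochondrial-mass and membrane-permeability phenotypes are per cents of healthy-nucleus cells.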

[1] = 12 h, 1 µM, compound concentration 1 uM, replicate 1
[2] = 12 h, 1 µM, compound concentration 1 uM, replicate 2
[3] = 12 h, 10 µM, compound concentration 10 uM, replicate 1
[4] = 12 h, 10 µM, compound concentration 10 uM, replicate 2
[5] = 24 h, 1 µM, compound concentration 1 uM, replicate 1
[6] = 24 h, 1 µM, compound concentration 1 uM, replicate 2
[7] = 24 h, 10 µM, compound concentration 10 uM, replicate 1
[8] = 24 h, 10 µM, compound concentration 10 uM, replicate 2
[9] = 48 h, 1 µM, compound concentration 1 uM, replicate 1
[10] = 48 h, 1 µM, compound concentration 1 uM, replicate 2
[11] = 48 h, 10 µM, compound concentration 10 uM, replicate 1
[12] = 48 h, 10 µM, compound concentration 10 uM, replicate 2

## Cc1ccc(OCC(O)C(C)NC(C)C)c2c1CCC2.Cl (configuration not stated)
[1]
  Population Apoptotic (%): 63%
  Population Fragmented Nuclei (%): 19%
  Population Healthy Nuclei (%): 66%
  Population Hoechst High Intensity Objects (%): 2%
  Population Membrane Permeable-Phenotype (%): 8%
  Population Mitochondria Different-Phenotype (%): 3%
  Population Mitotic Cells (%): 36%
  Population Normal (%): 97%
  Population Pyknosed Nuclei (%): 13%
  Population Tubulin-Different-Phenotype (%): 4%
  Total Cell Count: 222
[2]
  Population Apoptotic (%): 90%
  Population Fragmented Nuclei (%): 11%
  Population Healthy Nuclei (%): 79%
  Population Hoechst High Intensity Objects (%): 1%
  Population Membrane Permeable-Phenotype (%): 7%
  Population Mitochondria Different-Phenotype (%): 2%
  Population Mitotic Cells (%): 9%
  Population Normal (%): 98%
  Population Pyknosed Nuclei (%): 8%
  Population Tubulin-Different-Phenotype (%): 2%
  Total Cell Count: 129
[3]
  Population Apoptotic (%): 61%
  Population Fragmented Nuclei (%): 30%
  Population Healthy Nuclei (%): 52%
  Population Hoechst High Intensity Objects (%): 5%
  Population Membrane Permeable-Phenotype (%): 14%
  Population Mitochondria Different-Phenotype (%): 17%
  Population Mitotic Cells (%): 38%
  Population Normal (%): 94%
  Population Pyknosed Nuclei (%): 16%
  Population Tubulin-Different-Phenotype (%): 8%
  Total Cell Count: 215
[4]
  Population Apoptotic (%): 80%
  Population Fragmented Nuclei (%): 11%
  Population Healthy Nuclei (%): 81%
  Population Hoechst High Intensity Objects (%): 0%
  Population Membrane Permeable-Phenotype (%): 9%
  Population Mitochondria Different-Phenotype (%): 22%
  Population Mitotic Cells (%): 20%
  Population Normal (%): 99%
  Population Pyknosed Nuclei (%): 7%
  Population Tubulin-Different-Phenotype (%): 9%
  Total Cell Count: 137
[5]
  Population Apoptotic (%): 88%
  Population Fragmented Nuclei (%): 14%
  Population Healthy Nuclei (%): 75%
  Population Hoechst High Intensity Objects (%): 0%
  Population Membrane Permeable-Phenotype (%): 5%
  Population Mitochondria Different-Phenotype (%): 3%
  Population Mitotic Cells (%): 11%
  Population Normal (%): 100%
  Population Pyknosed Nuclei (%): 10%
  Population Tubulin-Different-Phenotype (%): 4%
  Total Cell Count: 255
[6]
  Population Apoptotic (%): 93%
  Population Fragmented Nuclei (%): 15%
  Population Healthy Nuclei (%): 73%
  Population Hoechst High Intensity Objects (%): 1%
  Population Membrane Permeable-Phenotype (%): 3%
  Population Mitochondria Different-Phenotype (%): 5%
  Population Mitotic Cells (%): 6%
  Population Normal (%): 98%
  Population Tubulin-Different-Phenotype (%): 0%
  Total Cell Count: 155
[7]
  Population Apoptotic (%): 82%
  Population Fragmented Nuclei (%): 26%
  Population Healthy Nuclei (%): 56%
  Population Hoechst High Intensity Objects (%): 3%
  Population Membrane Permeable-Phenotype (%): 10%
  Population Mitochondria Different-Phenotype (%): 17%
  Population Mitotic Cells (%): 17%
  Population Normal (%): 96%
  Population Pyknosed Nuclei (%): 17%
  Population Tubulin-Different-Phenotype (%): 4%
  Total Cell Count: 230
[8]
  Population Apoptotic (%): 92%
  Population Fragmented Nuclei (%): 14%
  Population Healthy Nuclei (%): 77%
  Population Hoechst High Intensity Objects (%): 2%
  Population Membrane Permeable-Phenotype (%): 12%
  Population Mitochondria Different-Phenotype (%): 11%
  Population Mitotic Cells (%): 7%
  Population Normal (%): 97%
  Population Pyknosed Nuclei (%): 8%
  Population Tubulin-Different-Phenotype (%): 6%
  Total Cell Count: 172
[9]
  Population Apoptotic (%): 88%
  Population Fragmented Nuclei (%): 14%
  Population Healthy Nuclei (%): 73%
  Population Hoechst High Intensity Objects (%): 0%
  Population Membrane Permeable-Phenotype (%): 6%
  Population Mitochondria Different-Phenotype (%): 4%
  Population Mitotic Cells (%): 11%
  Population Normal (%): 99%
  Population Pyknosed Nuclei (%): 12%
  Population Tubulin-Different-Phenotype (%): 3%
  Total Cell Count: 377
[10]
  Population Apoptotic (%): 80%
  Population Fragmented Nuclei (%): 20%
  Population Healthy Nuclei (%): 69%
  Population Hoechst High Intensity Objects (%): 2%
  Population Membrane Permeable-Phenotype (%): 5%
  Population Mitochondria Different-Phenotype (%): 3%
  Population Mitotic Cells (%): 20%
  Population Normal (%): 97%
  Population Pyknosed Nuclei (%): 10%
  Population Tubulin-Different-Phenotype (%): 2%
  Total Cell Count: 202
[11]
  Population Apoptotic (%): 82%
  Population Fragmented Nuclei (%): 23%
  Population Healthy Nuclei (%): 63%
  Population Hoechst High Intensity Objects (%): 4%
  Population Membrane Permeable-Phenotype (%): 12%
  Population Mitochondria Different-Phenotype (%): 12%
  Population Mitotic Cells (%): 17%
  Population Normal (%): 95%
  Population Pyknosed Nuclei (%): 13%
  Population Tubulin-Different-Phenotype (%): 6%
  Total Cell Count: 306
[12]
  Population Apoptotic (%): 77%
  Population Fragmented Nuclei (%): 15%
  Population Healthy Nuclei (%): 73%
  Population Hoechst High Intensity Objects (%): 0%
  Population Membrane Permeable-Phenotype (%): 7%
  Population Mitochondria Different-Phenotype (%): 4%
  Population Mitotic Cells (%): 22%
  Population Normal (%): 99%
  Population Pyknosed Nuclei (%): 11%
  Population Tubulin-Different-Phenotype (%): 3%
  Total Cell Count: 246

## C[C@H](NC(=O)CNC(=O)c1cccc(Cl)c1)c1ccccc1
[1]
  Population Apoptotic (%): 78%
  Population Fragmented Nuclei (%): 26%
  Population Healthy Nuclei (%): 61%
  Population Hoechst High Intensity Objects (%): 3%
  Population Membrane Permeable-Phenotype (%): 6%
  Population Mitochondria Different-Phenotype (%): 4%
  Population Mitotic Cells (%): 21%
  Population Normal (%): 96%
  Population Pyknosed Nuclei (%): 12%
  Population Tubulin-Different-Phenotype (%): 2%
  Total Cell Count: 242
[2]
  Population Apoptotic (%): 71%
  Population Fragmented Nuclei (%): 20%
  Population Healthy Nuclei (%): 68%
  Population Membrane Permeable-Phenotype (%): 8%
  Population Mitochondria Different-Phenotype (%): 2%
  Population Mitotic Cells (%): 28%
  Population Pyknosed Nuclei (%): 11%
  Total Cell Count: 124
[3]
  Population Apoptotic (%): 68%
  Population Fragmented Nuclei (%): 24%
  Population Healthy Nuclei (%): 63%
  Population Hoechst High Intensity Objects (%): 2%
  Population Membrane Permeable-Phenotype (%): 9%
  Population Mitochondria Different-Phenotype (%): 3%
  Population Mitotic Cells (%): 31%
  Population Normal (%): 97%
  Population Pyknosed Nuclei (%): 11%
  Population Tubulin-Different-Phenotype (%): 4%
  Total Cell Count: 198
[4]
  Population Apoptotic (%): 66%
  Population Fragmented Nuclei (%): 13%
  Population Healthy Nuclei (%): 82%
  Population Hoechst High Intensity Objects (%): 0%
  Population Membrane Permeable-Phenotype (%): 2%
  Population Mitotic Cells (%): 33%
  Population Normal (%): 100%
  Population Pyknosed Nuclei (%): 4%
  Population Tubulin-Different-Phenotype (%): 2%
  Total Cell Count: 150
[5]
  Population Apoptotic (%): 79%
  Population Fragmented Nuclei (%): 19%
  Population Healthy Nuclei (%): 71%
  Population Hoechst High Intensity Objects (%): 2%
  Population Membrane Permeable-Phenotype (%): 7%
  Population Mitochondria Different-Phenotype (%): 2%
  Population Mitotic Cells (%): 20%
  Population Normal (%): 97%
  Population Pyknosed Nuclei (%): 8%
  Population Tubulin-Different-Phenotype (%): 2%
  Total Cell Count: 275
[6]
  Population Apoptotic (%): 88%
  Population Healthy Nuclei (%): 69%
  Population Membrane Permeable-Phenotype (%): 4%
  Population Mitochondria Different-Phenotype (%): 4%
  Population Mitotic Cells (%): 11%
  Population Pyknosed Nuclei (%): 10%
  Population Tubulin-Different-Phenotype (%): 0%
  Total Cell Count: 168
[7]
  Population Apoptotic (%): 90%
  Population Fragmented Nuclei (%): 24%
  Population Healthy Nuclei (%): 61%
  Population Hoechst High Intensity Objects (%): 1%
  Population Membrane Permeable-Phenotype (%): 6%
  Population Mitochondria Different-Phenotype (%): 4%
  Population Mitotic Cells (%): 9%
  Population Normal (%): 98%
  Population Pyknosed Nuclei (%): 13%
  Population Tubulin-Different-Phenotype (%): 2%
  Total Cell Count: 239
[8]
  Population Apoptotic (%): 71%
  Population Fragmented Nuclei (%): 12%
  Population Healthy Nuclei (%): 83%
  Population Membrane Permeable-Phenotype (%): 4%
  Population Mitochondria Different-Phenotype (%): 2%
  Population Mitotic Cells (%): 28%
  Population Pyknosed Nuclei (%): 3%
  Population Tubulin-Different-Phenotype (%): 3%
  Total Cell Count: 189
[9]
  Population Apoptotic (%): 74%
  Population Fragmented Nuclei (%): 18%
  Population Healthy Nuclei (%): 71%
  Population Hoechst High Intensity Objects (%): 3%
  Population Membrane Permeable-Phenotype (%): 6%
  Population Mitochondria Different-Phenotype (%): 3%
  Population Mitotic Cells (%): 25%
  Population Normal (%): 96%
  Population Pyknosed Nuclei (%): 10%
  Population Tubulin-Different-Phenotype (%): 1%
  Total Cell Count: 401
[10]
  Population Apoptotic (%): 100%
  Population Fragmented Nuclei (%): 17%
  Population Healthy Nuclei (%): 70%
  Population Hoechst High Intensity Objects (%): 2%
  Population Membrane Permeable-Phenotype (%): 4%
  Population Mitotic Cells (%): 0%
  Population Normal (%): 97%
  Population Pyknosed Nuclei (%): 11%
  Population Tubulin-Different-Phenotype (%): 2%
  Total Cell Count: 205
[11]
  Population Apoptotic (%): 81%
  Population Fragmented Nuclei (%): 19%
  Population Healthy Nuclei (%): 73%
  Population Hoechst High Intensity Objects (%): 2%
  Population Membrane Permeable-Phenotype (%): 6%
  Population Mitochondria Different-Phenotype (%): 2%
  Population Mitotic Cells (%): 18%
  Population Normal (%): 97%
  Population Pyknosed Nuclei (%): 7%
  Population Tubulin-Different-Phenotype (%): 4%
  Total Cell Count: 311
[12]
  Population Apoptotic (%): 100%
  Population Fragmented Nuclei (%): 12%
  Population Healthy Nuclei (%): 80%
  Population Hoechst High Intensity Objects (%): 1%
  Population Membrane Permeable-Phenotype (%): 4%
  Population Mitochondria Different-Phenotype (%): 1%
  Population Mitotic Cells (%): 0%
  Population Normal (%): 98%
  Population Tubulin-Different-Phenotype (%): 1%
  Total Cell Count: 279
